According to ChEMBL document CHEMBL1147097, “Trioxaquines are new antimalarial agents active on all erythrocytic forms, including gametocytes” (Antimicrob Agents Chemother, 2007):
pIC50: −log10 of the molar value.

What was measured:
[1] = Ratio of LD50 for Swiss mice (Mus musculus) to ED50 for Plasmodium vinckei petteri infected mice (Mus musculus); type: functional
Method in brief: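 Therapeutic index: LD50 (healthy Swiss mice, observed 60 days) divided by ED50 from the 4-day P. vinckei petteri suppressive test.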

Plasmodium falciparum [2] = test: Antimalarial activity against chloroquine-sensitive Plasmodium falciparum F32; type: functional, organism-based
Method in brief: (§1)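 Asexual P. falciparum grown in culture at 37°C under 5% CO2 and exposed to drug dilutions for 48 h. Growth inhibition measured by radioactive micromethod. IC50 read graphically from concentration vs % growth inhibition; mean of at least three independent experiments.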

Plasmodium falciparum [3] = test: Antimalarial activity against chloroquine-resistant Plasmodium falciparum FcM29; type: functional, organism-based; method in brief: as §1
Plasmodium falciparum [4] = test: Antimalarial activity against chloroquine-resistant Plasmodium falciparum FcB1; type: functional, organism-based; method in brief: as §1
[5] = test system: Plasmodium vinckei petteri; test: Antimalarial activity against Plasmodium vinckei petteri infected intraperitoneally dosed Swiss Albino mice (Mus musculus); type: functional
Method in brief: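 Four-day suppressive test: groups of five female Swiss albino mice infected i.p. on day 0 with 2 × 10^7 parasitized red cells, then dosed once daily for 4 days (i.p., p.o. or s.c.; DMSO vehicle, chloroquine in 0.9% NaCl). Parasitemia read on day 4 vs untreated controls; ED50/ED90 as % growth inhibition; CD50/CD90 = cure (no parasites at 60 days).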

## CC(C)C1=C[C@H]2OC3(CCC(NCCNc4ccnc5cc(Cl)ccc45)CC3)OO[C@@]2(C)CC1 (stereo in doubt; form 5)
[1]
  Ratio LD50/ED50: 23

## CC(C)C1=C[C@H]2OC3(CCC(NCCNc4ccnc5cc(Cl)ccc45)CC3)OO[C@@]2(C)CC1 (stereo in doubt; form 8) [TRIOXAQUINE 3]
Plasmodium falciparum [2]
  pIC50: 7.96
Plasmodium falciparum [3]
  pIC50: 7.92
Plasmodium falciparum [4]
  pIC50: 8.10

## CC(C)C1=C[C@H]2OC3(CCC(NCCNc4ccnc5cc(Cl)ccc45)CC3)OO[C@@]2(C)CC1 (stereo in doubt; form 4)
Plasmodium falciparum [3]
  pIC50: 7.72
Plasmodium falciparum [4]
  pIC50: 7.37

## CO[C@H]1O[C@@H]2O[C@@]3(C)CC[C@H]4[C@H](C)CC[C@@H]([C@H]1C)[C@@]24OO3
[5]; Plasmodium vinckei, ip, read-out: ED50
  ED50: 0.3 mg/kg/day
[5]; Plasmodium vinckei, ip, read-out: ED90
  ED90: 0.7 mg/kg/day

## CC(C)C1=C[C@H]2OC3(CCC(NCCNc4ccnc5cc(Cl)ccc45)CC3)OO[C@@]2(C)CC1.O=C(O)CC(O)(CC(=O)O)C(=O)O (stereo in doubt; form 9)
[5]
  ED50: 3 mg/kg/day
  ED90: 8 mg/kg/day
